Assay results as given in PubChem BioAssay AID588484 (The Scripps Research Institute Molecular Screening Center, 2011).
Activity calls are given as the source filed them.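 How the source made its calls: active means IC50 of 1 µM or lower against any of the four tested PAD enzyme isoforms; inactive means the rest, IC50 above 1 µM everywhere.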

Experiments:
Experiment in all cases: inhibition of PAD isozymes 1-4 – biochemical, colorimetric, BAEE substrate, recombinant PAD1-4, selectivity assay for PAD4 inhibitor project, late-stage follow-up (AID 588484)
[1] = molecular target: Protein-arginine deiminase type-1 (Homo sapiens) (UniProt Q9ULC6); conditions: recombinant PAD1-4, BAEE citrullination, colorimetric absorbance; PAD1
Chain of Protein-arginine deiminase type-1 (Homo sapiens) (Q9ULC6 whole entry, looked up): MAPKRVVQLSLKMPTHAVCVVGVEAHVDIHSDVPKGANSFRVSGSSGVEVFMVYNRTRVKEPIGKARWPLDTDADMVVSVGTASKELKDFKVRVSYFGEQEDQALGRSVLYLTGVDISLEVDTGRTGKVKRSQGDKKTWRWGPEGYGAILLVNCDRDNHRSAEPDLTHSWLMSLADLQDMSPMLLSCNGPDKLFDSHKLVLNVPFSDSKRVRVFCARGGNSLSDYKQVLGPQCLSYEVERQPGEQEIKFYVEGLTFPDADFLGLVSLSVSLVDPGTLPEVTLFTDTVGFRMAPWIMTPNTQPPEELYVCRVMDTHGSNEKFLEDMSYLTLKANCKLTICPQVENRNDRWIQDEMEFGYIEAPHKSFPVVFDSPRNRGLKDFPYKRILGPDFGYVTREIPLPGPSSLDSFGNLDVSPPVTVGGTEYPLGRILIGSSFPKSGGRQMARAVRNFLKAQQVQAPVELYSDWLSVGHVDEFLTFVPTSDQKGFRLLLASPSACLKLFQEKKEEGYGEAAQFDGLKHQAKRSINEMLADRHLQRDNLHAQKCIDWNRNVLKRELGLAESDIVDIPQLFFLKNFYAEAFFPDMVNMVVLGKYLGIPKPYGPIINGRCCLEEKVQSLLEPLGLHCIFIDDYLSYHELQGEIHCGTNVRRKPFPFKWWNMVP
Summary of the method: (§1)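 material = recombinant PAD2, PAD3 or PAD4 | medium = Tris pH 7.6, CaCl2, DTT | incubation = 15 min pre-incubation (37 °C), 15 min reaction | signal = colorimetric citrulline measurement by absorbance at 540 nm | measure = IC50 from fitted concentration–activity curve | repeats = duplicates per concentration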

[2] = molecular target: Protein-arginine deiminase type-2 (Homo sapiens) (UniProt Q9Y2J8); conditions: recombinant PAD1-4, BAEE citrullination, colorimetric absorbance; PAD2
Chain of Protein-arginine deiminase type-2 (Homo sapiens) (Q9Y2J8 whole entry, looked up): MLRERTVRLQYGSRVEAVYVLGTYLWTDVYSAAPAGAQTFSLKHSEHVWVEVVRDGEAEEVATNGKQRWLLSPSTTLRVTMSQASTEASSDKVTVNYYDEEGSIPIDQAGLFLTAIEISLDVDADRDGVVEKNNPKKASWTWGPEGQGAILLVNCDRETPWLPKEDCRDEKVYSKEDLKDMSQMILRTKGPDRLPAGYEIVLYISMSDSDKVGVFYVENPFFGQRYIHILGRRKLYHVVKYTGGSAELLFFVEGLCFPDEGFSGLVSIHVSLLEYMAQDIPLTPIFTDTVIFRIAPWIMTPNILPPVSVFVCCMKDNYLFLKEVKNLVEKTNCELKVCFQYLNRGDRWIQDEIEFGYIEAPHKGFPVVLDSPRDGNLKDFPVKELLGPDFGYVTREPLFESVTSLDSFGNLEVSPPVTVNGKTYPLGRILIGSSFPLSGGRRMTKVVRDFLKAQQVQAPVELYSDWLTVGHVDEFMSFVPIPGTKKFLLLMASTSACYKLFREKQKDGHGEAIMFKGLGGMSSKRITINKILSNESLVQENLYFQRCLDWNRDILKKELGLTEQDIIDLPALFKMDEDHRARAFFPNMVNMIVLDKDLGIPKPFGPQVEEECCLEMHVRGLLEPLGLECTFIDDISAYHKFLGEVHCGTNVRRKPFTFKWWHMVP
Summary of the method: as §1

[3] = molecular target: Protein-arginine deiminase type-3 (Homo sapiens) (UniProt Q9ULW8); conditions: recombinant PAD1-4, BAEE citrullination, colorimetric absorbance; PAD3
Chain of Protein-arginine deiminase type-3 (Homo sapiens) (Q9ULW8 whole entry, looked up): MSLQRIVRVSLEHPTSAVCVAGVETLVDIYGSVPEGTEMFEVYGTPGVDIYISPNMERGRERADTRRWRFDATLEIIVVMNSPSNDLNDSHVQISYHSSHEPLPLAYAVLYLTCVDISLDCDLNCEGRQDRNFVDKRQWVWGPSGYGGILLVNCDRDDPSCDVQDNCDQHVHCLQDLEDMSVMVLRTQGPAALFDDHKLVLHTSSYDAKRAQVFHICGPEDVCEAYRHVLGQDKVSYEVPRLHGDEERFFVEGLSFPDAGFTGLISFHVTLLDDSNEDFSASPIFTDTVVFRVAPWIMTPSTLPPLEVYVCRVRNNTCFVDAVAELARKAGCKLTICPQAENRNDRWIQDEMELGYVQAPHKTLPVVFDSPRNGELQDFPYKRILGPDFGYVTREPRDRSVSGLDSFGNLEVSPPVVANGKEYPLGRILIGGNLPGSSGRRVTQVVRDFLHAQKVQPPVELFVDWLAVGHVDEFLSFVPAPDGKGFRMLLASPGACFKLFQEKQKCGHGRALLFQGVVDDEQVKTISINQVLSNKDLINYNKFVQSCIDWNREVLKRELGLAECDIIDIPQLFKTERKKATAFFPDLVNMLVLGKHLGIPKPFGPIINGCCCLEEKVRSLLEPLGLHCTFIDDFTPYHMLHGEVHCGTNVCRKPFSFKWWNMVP
Summary of the method: as §1

[4] = molecular target: Protein-arginine deiminase type-4 (Homo sapiens) (UniProt Q9UM07); conditions: recombinant PAD1-4, BAEE citrullination, colorimetric absorbance; PAD4
Chain of Protein-arginine deiminase type-4 (Homo sapiens) (Q9UM07 whole entry, looked up): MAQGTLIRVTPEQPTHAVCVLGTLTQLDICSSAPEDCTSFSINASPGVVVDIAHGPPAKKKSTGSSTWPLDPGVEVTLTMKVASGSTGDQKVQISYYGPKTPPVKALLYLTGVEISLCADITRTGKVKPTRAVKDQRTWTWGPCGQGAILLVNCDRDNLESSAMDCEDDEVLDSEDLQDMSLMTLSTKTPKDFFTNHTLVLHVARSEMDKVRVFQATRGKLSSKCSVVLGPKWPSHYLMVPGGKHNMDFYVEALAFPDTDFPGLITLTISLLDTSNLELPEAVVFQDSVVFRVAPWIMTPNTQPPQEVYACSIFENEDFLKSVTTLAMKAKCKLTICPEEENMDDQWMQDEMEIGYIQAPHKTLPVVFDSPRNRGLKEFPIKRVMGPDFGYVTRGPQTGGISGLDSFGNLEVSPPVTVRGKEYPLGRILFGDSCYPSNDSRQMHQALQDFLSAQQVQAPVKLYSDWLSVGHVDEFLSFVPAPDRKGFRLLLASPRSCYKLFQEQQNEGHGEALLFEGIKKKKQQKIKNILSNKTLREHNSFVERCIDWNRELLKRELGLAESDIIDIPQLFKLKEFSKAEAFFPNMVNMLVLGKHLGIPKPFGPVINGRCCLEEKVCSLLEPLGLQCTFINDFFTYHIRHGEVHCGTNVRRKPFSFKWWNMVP
Summary of the method: as §1

Measured: IC50

COC1=C(Br)C(=O)c2ncccc2C1=O
inactive: all assays above
